Assay results published in ChEMBL document CHEMBL1133101, “7-Methyl-6,7,8,9,14,15-hexahydro-5H-benz[d]indolo[2,3-g]azecine: a new heterocyclic system and a new lead compound for dopamine receptor antagonists” (J Med Chem, 2000).

Tests used:
[1] = molecular target: T1, Adrenergic receptor alpha-1 (Homo sapiens, UniProt P35348+P25100+P35368); test: Binding affinity against Alpha-1 adrenergic receptor; format: protein assay
T1 sequence (P35348 whole entry): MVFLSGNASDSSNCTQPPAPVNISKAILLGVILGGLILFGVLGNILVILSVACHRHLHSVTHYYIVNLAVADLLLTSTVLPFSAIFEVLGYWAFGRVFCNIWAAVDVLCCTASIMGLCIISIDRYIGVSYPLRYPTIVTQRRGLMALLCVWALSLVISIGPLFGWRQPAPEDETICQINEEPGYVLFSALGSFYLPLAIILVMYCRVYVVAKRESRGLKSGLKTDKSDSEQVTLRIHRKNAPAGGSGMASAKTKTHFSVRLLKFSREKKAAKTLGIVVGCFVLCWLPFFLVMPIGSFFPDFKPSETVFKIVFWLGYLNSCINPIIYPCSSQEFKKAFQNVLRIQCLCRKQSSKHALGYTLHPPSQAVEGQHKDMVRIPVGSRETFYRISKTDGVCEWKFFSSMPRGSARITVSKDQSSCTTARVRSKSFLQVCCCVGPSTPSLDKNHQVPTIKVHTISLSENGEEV
T1 sequence (P25100 whole entry): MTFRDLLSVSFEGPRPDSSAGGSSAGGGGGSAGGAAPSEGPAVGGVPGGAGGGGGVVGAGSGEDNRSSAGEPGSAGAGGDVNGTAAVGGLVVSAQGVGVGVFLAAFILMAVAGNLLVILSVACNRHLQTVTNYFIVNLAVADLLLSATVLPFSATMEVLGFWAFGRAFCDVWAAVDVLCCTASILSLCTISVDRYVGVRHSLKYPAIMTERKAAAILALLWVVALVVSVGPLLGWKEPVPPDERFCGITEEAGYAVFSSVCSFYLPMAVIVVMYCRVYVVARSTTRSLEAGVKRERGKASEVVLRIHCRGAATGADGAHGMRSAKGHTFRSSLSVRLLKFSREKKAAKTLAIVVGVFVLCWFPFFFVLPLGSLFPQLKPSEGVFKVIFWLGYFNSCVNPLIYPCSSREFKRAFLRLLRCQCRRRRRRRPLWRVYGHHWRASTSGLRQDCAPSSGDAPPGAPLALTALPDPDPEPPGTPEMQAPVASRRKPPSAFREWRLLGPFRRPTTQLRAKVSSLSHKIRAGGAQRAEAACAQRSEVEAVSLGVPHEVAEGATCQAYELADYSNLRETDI
T1 sequence (P35368 whole entry): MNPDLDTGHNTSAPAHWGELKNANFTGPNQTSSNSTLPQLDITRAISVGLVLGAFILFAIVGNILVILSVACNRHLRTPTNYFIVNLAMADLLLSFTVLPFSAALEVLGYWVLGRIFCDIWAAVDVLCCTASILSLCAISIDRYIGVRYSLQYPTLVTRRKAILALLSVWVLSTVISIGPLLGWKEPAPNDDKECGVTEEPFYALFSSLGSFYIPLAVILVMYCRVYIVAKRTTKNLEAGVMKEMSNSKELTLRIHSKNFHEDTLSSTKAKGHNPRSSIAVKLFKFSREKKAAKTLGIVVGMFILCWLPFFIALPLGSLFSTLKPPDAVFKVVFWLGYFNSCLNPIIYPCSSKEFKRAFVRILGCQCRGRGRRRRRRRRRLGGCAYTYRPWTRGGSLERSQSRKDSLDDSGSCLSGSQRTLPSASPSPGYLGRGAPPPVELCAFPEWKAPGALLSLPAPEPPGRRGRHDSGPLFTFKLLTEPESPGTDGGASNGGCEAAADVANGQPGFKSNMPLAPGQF

[2] = molecular target: D(2) dopamine receptor (Rattus norvegicus) (UniProt P61169); test: Percent decrease in Dopamine receptor D2 binding using spiperone; set-up: scale not given: the % may be the effect or the level left
Sequence of D(2) dopamine receptor (Rattus norvegicus) (P61169 whole entry): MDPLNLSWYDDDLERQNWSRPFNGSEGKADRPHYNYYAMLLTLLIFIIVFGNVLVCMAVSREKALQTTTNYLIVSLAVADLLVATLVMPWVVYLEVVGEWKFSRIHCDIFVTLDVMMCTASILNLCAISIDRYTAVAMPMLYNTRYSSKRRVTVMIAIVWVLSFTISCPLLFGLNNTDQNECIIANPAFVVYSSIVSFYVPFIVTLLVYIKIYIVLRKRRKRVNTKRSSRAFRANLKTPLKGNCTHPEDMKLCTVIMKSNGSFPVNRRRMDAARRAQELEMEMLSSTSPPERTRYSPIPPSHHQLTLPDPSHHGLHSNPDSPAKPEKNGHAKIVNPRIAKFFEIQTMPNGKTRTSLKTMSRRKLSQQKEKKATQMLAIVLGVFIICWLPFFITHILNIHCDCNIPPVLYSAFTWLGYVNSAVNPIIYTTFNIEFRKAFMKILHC
In short: (§1)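 Preliminary screen of receptors isolated from rat or pig tissues, run with minor changes to standard procedures. Each compound was tested at a single fixed concentration for each receptor. The read-out was the percent decrease in binding of the named radioligand.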

[3] = molecular target: Neuronal acetylcholine receptor (Rattus norvegicus) (UniProt P04757+P09483+P12389+P12390+P12392+P43144+Q9JLB5+P12391+P43143+P20420+Q05941); test: % Decrease of Nicotinic acetylcholine receptor-bound radioactivity using cytisine as a radioligand.; format: protein-complex assay; set-up: scale not given: the % may be the effect or the level left; in short: as §1
[4] = molecular target: Serotonin 2 (5-HT2) receptor (Rattus norvegicus, UniProt P30994+P08909+P14842); test: Binding affinity against 5-hydroxytryptamine 2 receptor in rat striatum using [3H]-RP62203; format: tissue-based
[5] = molecular target: T2, Adenosine receptor A1 (Homo sapiens) (UniProt P30542); test: Percent decrease in Adenosine A1 receptor binding using CPDPX; set-up: scale not given: the % may be the effect or the level left
T2 sequence (whole entry): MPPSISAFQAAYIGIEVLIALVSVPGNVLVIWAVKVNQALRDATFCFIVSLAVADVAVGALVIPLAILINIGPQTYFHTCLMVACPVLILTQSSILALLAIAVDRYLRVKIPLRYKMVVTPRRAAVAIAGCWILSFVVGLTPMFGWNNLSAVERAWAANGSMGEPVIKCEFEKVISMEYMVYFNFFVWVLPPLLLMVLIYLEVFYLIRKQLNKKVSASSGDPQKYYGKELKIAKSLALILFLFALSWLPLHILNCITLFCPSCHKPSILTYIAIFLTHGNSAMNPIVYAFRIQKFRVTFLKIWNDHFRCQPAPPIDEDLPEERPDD

D(1A) dopamine receptor = D(1A) dopamine receptor (Rattus norvegicus, UniProt P18901); test: Binding affinity against Dopamine receptor D1 of rat striatal receptor using [3H]SCH-23390
Sequence of D(1A) dopamine receptor (P18901 whole entry): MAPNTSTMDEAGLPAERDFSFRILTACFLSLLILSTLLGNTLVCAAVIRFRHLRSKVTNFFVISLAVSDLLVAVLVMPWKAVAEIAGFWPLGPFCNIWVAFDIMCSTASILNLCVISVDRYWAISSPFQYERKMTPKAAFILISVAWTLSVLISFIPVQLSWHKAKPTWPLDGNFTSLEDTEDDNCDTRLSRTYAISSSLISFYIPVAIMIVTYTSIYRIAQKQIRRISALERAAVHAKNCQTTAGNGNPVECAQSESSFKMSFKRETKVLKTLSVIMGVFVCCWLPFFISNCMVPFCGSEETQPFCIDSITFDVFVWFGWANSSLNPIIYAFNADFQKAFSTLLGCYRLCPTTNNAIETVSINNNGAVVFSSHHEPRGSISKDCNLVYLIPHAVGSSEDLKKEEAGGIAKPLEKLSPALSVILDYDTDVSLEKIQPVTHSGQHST
In short: (§2)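 Rat striatal receptor preparations were used, with [3H]SCH23390 for D1, [3H]spiperone for D2 and [3H]RP62203 for 5-HT2. Ki ([…]) was derived from competitive displacement of the radioligand, with n = 3–7.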

D(2) dopamine receptor = D(2) dopamine receptor (Rattus norvegicus, UniProt P61169); test: Binding affinity against Dopamine receptor D2 of rat striatal mambranes using [3H]spiperone; in short: as §2
Sequence of D(2) dopamine receptor (P61169 whole entry): as the sequence (P61169 whole entry) above

[6] = molecular target: Glutamate receptor ionotropic AMPA (Homo sapiens) (UniProt P48058+P42263+P42262+P42261); test: Percent decrease in Quisqualate receptor binding using AMPA; format: protein-complex assay; set-up: scale not given: the % may be the effect or the level left; in short: as §1
[7] = molecular target: D(1A) dopamine receptor (Rattus norvegicus) (UniProt P18901); test: Percent decrease of Dopamine receptor D1 binding using SCH-23390; set-up: scale not given: the % may be the effect or the level left
Sequence of D(1A) dopamine receptor (Rattus norvegicus) (P18901 whole entry, looked up): as the sequence (P18901 whole entry) above

Structure (SMILES): c1ccc2c3c([nH]c2c1)C1c2[nH]c4ccccc4c2CCN1CC3
- Ki [1]: 76 nM
- Activity [2]: -51%
- Activity [3]: 1%

Structure (SMILES): COc1cc2c(cc1OC)C1c3[nH]c4ccccc4c3CCN1CC2 (configuration not stated)
- Ki [1]: 17 nM
- Activity [2]: -11%
- Activity [3]: -4%

Structure (SMILES): c1ccc2c(c1)CCN1CCc3c([nH]c4ccccc34)C21 (configuration not stated)
- Ki [1]: 79 nM
- Activity [2]: -19%
- Activity [3]: 0%

Structure (SMILES): CN1CCc2ccccc2Cc2[nH]c3ccccc3c2CC1
- Ki [4]: 20 nM
- Activity [5]: 5%
- Ki [1]: 11 nM
- Ki (D(1A) dopamine receptor): 0.08 nM
- Ki (D(2) dopamine receptor): 6 nM
- Activity [3]: -3%
- Activity [6]: -3%
- Activity [7]: -99%
